From article PMC10150180 (Acta Pharmaceutica Sinica. B, 2023)
One block for each compound: values may come before it. Peptide text beside a SMILES is read from it. * marks the point of attachment. Cbz = O=C(OCc1ccccc1)*

Key:
[1] = test system: AEC2s; format: cell-based, mouse; conditions: 3D Matrigel co-culture with MLg2908 cells, Day 14, n = 3
Outline: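 Mouse AEC2s were sorted as DAPI-negative, lineage-negative, EpCAM-positive cells from lineage-depleted lung cells. 5 × 10^3 cells were embedded in Matrigel/DMEM (1:1) with 2 × 10^5 MLg2908 cells in Transwell inserts. Lower-chamber DMEM contained ITS, 10% FBS and antibiotics, changed daily. On Day 14, colonies above a size cutoff were counted by microscopy. CFE = colonies / input AEC2s.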

[2] = test system: SLUG degradation in AEC2s; assay: SLUG degradation in AEC2s with cycloheximide plus 3MA or MG132; format: cell-based, mouse; conditions: CHX 10 μg/mL with 3 MA 5 mmol/L or MG132 10 μmol/L
[3] = molecular target: TRIB3 (immobilized on CM5 sensor chips) (UniProt Q96RU7); assay: SPR
UniProt Q96RU7, sequence (Q96RU7 whole entry): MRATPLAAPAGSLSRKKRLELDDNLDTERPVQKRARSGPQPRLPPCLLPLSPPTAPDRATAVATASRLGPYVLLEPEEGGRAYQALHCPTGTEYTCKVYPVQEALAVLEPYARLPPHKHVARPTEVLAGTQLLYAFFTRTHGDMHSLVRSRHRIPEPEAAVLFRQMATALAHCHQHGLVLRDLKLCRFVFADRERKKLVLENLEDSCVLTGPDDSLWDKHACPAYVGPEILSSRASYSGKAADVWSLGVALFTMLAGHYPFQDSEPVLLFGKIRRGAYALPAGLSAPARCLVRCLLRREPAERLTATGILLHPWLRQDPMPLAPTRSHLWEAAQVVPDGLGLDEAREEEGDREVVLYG

[4] = test system: mBLM-challenged mice; assay: MX69; format: in vivo, mouse; conditions: n = 5
Outline: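 Mice under avertin anaesthesia (400 mg/kg i.p.) received intratracheal bleomycin, 1 U/kg in LPS-free PBS, six times at 14-day intervals. The MDM2 inhibitor was given at 100 mg/kg/day i.p. for 3 days after every challenge and for 3 days before sacrifice. Read-outs: Slug immunoblot in sorted AEC2s (GAPDH loading control), right-lung hydroxyproline, Masson staining, and AEC2 colony-forming efficiency.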

Compound: CC(C)C[C@@H](C=O)NC(=O)[C@H](CC(C)C)NC(=O)[C@H](CC(C)C)NC(=O)OCc1ccccc1 [MG132] (Cbz-Leu-Leu-Leu-aldehyde)
- SLUG degradation [2]: suppressed

Compound: MR2 (from UniProt Q00987 460-470) (peptide)
- Kd [3]: 0.046 µM

Compound: Cc1ccc(NS(=O)(=O)c2ccc3c(c2)C2C=CCC2C(c2ccc(C(=O)O)cc2)N3)cc1C (stereo not shown) [MX69]
- level of Slug in AEC2s ([4]; AEC2s isolated from fibrotic mice but not control mice, immunoblot): increased
- protein level of MDM2 in AEC2s ([4]; AEC2s isolated from fibrotic mice, immunoblot): decreased
- capacity of AEC2s mediated LAR (colony-forming efficiency) ([4]; AEC2s sorted from MX69 treated mBLM mice): further declined

The remaining lines, values ahead:

- CFE of AEC2s [1]: decreased
Compound: C[S+]([O-])c1ccc(-c2nc(-c3ccncc3)c(-c3ccc(F)cc3)[nH]2)cc1 (stereo not shown) [SB203580]

- CFE of AEC2s [1]: decreased
Compound: Oc1c2ccccc2c2c3c(cccc13)N=N2 [SP600125]
